Source: ChEMBL document CHEMBL1165941, “Design and synthesis of 2,4-disubstituted polyhydroquinolines as prospective antihyperglycemic and lipid modulating agents” (Bioorg Med Chem, 2010)
The source made the active and inactive calls. No cut-off for these calls is given here.

What was measured:
[1] = Inhibition of glycogen phosphorylase assessed as […] phosphate release at 100 uM after 30 mins
How it was run: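 Glycogen phosphorylase was incubated with glycogen, glucose-1-phosphate, NaF and 5′-AMP for 30 min at 37 °C. The reaction was stopped with 10% TCA and 0.1 M sodium acetate. Samples were held overnight at 4 °C, then released Pi was measured.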

[2] = biological target: Dipeptidyl peptidase 4 (Homo sapiens) (UniProt P27487); test: Inhibition of DPP4 at 100 uM after 15 mins by spectrofluorimeter
Chain of Dipeptidyl peptidase 4 (Homo sapiens) (P27487 whole entry, looked up): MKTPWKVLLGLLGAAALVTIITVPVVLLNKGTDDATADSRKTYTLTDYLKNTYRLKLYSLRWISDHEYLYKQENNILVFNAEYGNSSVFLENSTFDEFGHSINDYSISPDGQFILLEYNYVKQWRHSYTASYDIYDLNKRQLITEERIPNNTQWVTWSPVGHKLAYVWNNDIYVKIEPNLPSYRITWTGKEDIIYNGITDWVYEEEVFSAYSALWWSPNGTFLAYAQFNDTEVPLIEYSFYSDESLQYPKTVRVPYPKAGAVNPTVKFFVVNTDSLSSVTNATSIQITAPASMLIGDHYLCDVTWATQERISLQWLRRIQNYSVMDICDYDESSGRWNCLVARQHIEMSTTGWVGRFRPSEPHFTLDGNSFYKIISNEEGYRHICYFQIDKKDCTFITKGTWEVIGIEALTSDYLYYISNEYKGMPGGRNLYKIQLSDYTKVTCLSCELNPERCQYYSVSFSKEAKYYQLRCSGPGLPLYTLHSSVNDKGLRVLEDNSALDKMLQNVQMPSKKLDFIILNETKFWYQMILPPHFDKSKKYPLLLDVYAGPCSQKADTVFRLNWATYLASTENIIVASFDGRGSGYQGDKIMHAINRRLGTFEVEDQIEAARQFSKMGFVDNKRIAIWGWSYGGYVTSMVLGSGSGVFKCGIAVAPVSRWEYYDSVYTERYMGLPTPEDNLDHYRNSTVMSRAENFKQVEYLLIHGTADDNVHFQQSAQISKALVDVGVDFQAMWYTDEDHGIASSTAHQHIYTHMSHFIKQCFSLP
How it was run: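 DPP-IV activity was measured at 37 °C as Gly-Pro-AMC (30 µM) cleavage in Tris–HCl pH 7.4 with test compound. Fluorescence was read at excitation 355 nm and emission 460 nm. The initial rate was taken over the first 15 min.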

[3] = test system: Rattus norvegicus; test: Antihyperglycemic activity in Charles Foster-Wistar albino rat sucrose loaded model assessed as decrease of blood glucose level at 100 mg/kg, po administered 30 mins before glucose challenge measured up to 120 mins by glucometer; type: functional; set-up: scale not given: the % may be the effect or the level left; settings: in the assay text read “Sprague-Dawley” for “Charles Foster-Wistar”
How it was run: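 Sprague–Dawley male rats with blood glucose 60–80 mg/dl, 5–6 per group, received 100 mg/kg orally as a suspension in 1.0% gum acacia; controls received vehicle. Sucrose 10.0 g/kg was given orally 30 min later. Glucose was read by glucometer at 30, 60, 90 and 120 min. Food was withheld. Percent activity came from AUC versus control.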

[4] = biological target: T1, Tyrosine-protein phosphatase non-receptor type 1 (Homo sapiens) (UniProt P18031); test: Inhibition of PTP1B assessed as p-nitrophenolate ion production at 100 uM pretreated for 10 mins measured after 30 mins
T1 sequence (whole entry): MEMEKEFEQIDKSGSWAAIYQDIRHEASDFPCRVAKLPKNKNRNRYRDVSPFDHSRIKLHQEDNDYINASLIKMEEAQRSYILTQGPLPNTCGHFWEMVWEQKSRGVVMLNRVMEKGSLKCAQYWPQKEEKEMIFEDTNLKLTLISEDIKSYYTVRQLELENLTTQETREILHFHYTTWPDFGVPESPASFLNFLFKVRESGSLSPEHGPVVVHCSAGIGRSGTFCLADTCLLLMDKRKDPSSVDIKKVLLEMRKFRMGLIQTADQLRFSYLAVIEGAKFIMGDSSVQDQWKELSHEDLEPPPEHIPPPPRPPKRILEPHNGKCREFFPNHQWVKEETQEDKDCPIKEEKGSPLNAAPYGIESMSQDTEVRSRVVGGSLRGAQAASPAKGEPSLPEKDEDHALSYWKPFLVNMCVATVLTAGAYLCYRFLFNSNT
How it was run: (§1)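 PTP1B was preincubated 10 min with compound, with and without 0.01% Triton X-100. Substrate was 10 mM pNPP in 50 mM HEPES pH 7.0 with 1 mM DTT and 2 mM EDTA. After 30 min at 37 °C the reaction was stopped with 0.1 N NaOH and A410 was read. Product was calculated with ε 1.78×10⁴ M⁻¹cm⁻¹. Sodium orthovanadate served as standard. IC50 came from dose–response curves.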

[5] = Inhibition of alpha-glucosidase at 100 uM after 3 mins
How it was run: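 α-Glucosidase (0.1 mg/mL, purified) was assayed in 67 mM sodium phosphate pH 6.8 with 1.0 mg/mL glutathione. The reaction was started with 3.0 mg/mL pNPG and followed at 405 nm every 30 s for 3 min.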

[6] = biological target: T2, Glucose-6-phosphatase catalytic subunit 1 (Homo sapiens) (UniProt P35575); test: Inhibition of glucose-6-phosphatase assessed as inositol phosphate release at 100 uM after 30 mins; settings: in the assay text read “inorganic phosphate” for “inositol phosphate”
T2 sequence (whole entry): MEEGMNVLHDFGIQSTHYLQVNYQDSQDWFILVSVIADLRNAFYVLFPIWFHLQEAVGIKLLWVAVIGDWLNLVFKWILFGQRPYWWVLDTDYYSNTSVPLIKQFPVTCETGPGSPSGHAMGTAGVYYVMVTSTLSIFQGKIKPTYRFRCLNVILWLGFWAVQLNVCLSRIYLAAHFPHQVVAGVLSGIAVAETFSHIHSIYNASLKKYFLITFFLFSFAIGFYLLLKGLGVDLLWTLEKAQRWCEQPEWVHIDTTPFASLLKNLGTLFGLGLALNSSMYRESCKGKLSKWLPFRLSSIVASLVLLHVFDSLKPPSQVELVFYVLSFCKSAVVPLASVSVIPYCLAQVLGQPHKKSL
How it was run: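 Glucose-6-phosphatase was assayed in 0.3 M citrate pH 6.0 with 28 mM EDTA, 14 mM NaF, 200 mM glucose-6-phosphate and enzyme protein. After 30 min at 37 °C the reaction was stopped with 10% TCA. Activity was expressed as µmol Pi released per min per mg protein.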

[7] = biological target: T3, Tyrosine-protein phosphatase non-receptor type 1 (Homo sapiens, UniProt P18031); test: Inhibition of PTP1B assessed as p-nitrophenolate ion production pretreated for 10 mins measured after 30 mins; how it was run: as §1
T3 sequence (P18031 whole entry): T1 sequence (whole entry)

[8] = test system: Rattus norvegicus; test: Antihyperglycemic activity in Sprague-Dawley albino rat streptozotocin-induced beta-cell damaged diabetic model assessed as decrease of blood glucose level at 100 mg/kg, po administered 30 mins before glucose challenge measured after 24 hrs by glucometer; type: functional; set-up: scale not given: the % may be the effect or the level left
How it was run: (§2)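 Rats were made diabetic with streptozotocin 60 mg/kg ip in 100 mM citrate pH 4.5 after an overnight fast. Animals with glucose 144–270 mg/dl at 48 h were used, 5–6 per group. Compounds were given 100 mg/kg orally in 1.0% gum acacia. Sucrose 2.5 g/kg followed 30 min later. Glucose was read by glucostrips up to 300 min and at 24 h. Non-responders were excluded. Percent activity came from AUC versus control.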

[9] = test system: Rattus norvegicus; test: Antihyperglycemic activity in Sprague-Dawley albino rat streptozotocin-induced beta-cell damaged diabetic model assessed as decrease of blood glucose level at 100 mg/kg, po administered 30 mins before glucose challenge measured after 5 hrs by glucometer; type: functional; set-up: scale not given: the % may be the effect or the level left; how it was run: as §2

Compound: CCOC(=O)C1=CC(c2ccc(Cl)cc2)C2=C(CC(C)(C)CC2=O)N1 (stereo unspecified)
- inhibition [1]: 56.7%
- inhibition [2]: 12.5%
- Activity [3]: 11.4%
- inhibition [4]: 53.8%
- inhibition [5]: inactive
- inhibition [6]: 11.3%

Compound: CCOC(=O)C1(O)CC(c2ccc(OC)cc2)C2=C(CC(C)(C)CC2=O)O1 (stereo unspecified)
- inhibition [1]: inactive
- inhibition [2]: inactive
- Activity ([3]; Sprague-Dawley albino): inactive
- inhibition [4]: 13.6%
- inhibition [5]: inactive
- inhibition [6]: inactive

Compound: COc1ccc(C2C=C(c3ccccc3)NC3=C2C(=O)CC(C)(C)C3)cc1 (stereo unspecified)
- inhibition [1]: inactive
- inhibition [2]: 8.6%
- IC50 [7]: 14.5 µM
- Activity [8]: 10.9%
- Activity [3]: 17.8%
- inhibition [4]: 71.8%
- inhibition [5]: inactive
- inhibition [6]: inactive
- Activity [9]: 8.8%

Compound: CC1(C)CC(=O)C2=C(C1)NC(c1ccccc1)=CC2c1c[nH]c2ccccc12 (stereo unspecified)
- inhibition [1]: 39.7%
- inhibition [2]: inactive
- Activity [8]: 13.2%
- Activity [3]: 17.3%
- inhibition [4]: 54.5%
- inhibition [5]: inactive
- inhibition [6]: 26.7%
- Activity [9]: 8.1%

Compound: Cc1ccc(C2=CC(c3ccccc3)C3=C(CCCC3=O)N2)cc1 (stereo unspecified)
- inhibition [1]: inactive
- inhibition [2]: 18.8%
- Activity [3]: 13.4%
- inhibition [4]: 33.3%
- inhibition [5]: 8.3%
- inhibition [6]: 27.7%

Compound: CCOC(=O)C1=CC(c2ccc(OC)cc2)C2=C(CC(C)(C)CC2=O)N1 (stereo unspecified)
- inhibition [1]: 40.4%
- inhibition [2]: 16.5%
- Activity [3]: 12.9%
- inhibition [4]: 66.7%
- inhibition [5]: inactive
- inhibition [6]: 23.8%

Compound: CC1(C)CC(=O)c2c(-c3ccc(Cl)cc3)cc(-c3ccccc3)nc2C1
- inhibition [1]: 13.8%
- inhibition [2]: 29.4%
- Activity ([3]; Sprague-Dawley albino): inactive
- inhibition [4]: 18.6%
- inhibition [5]: inactive
- inhibition [6]: 11.3%

Compound: CN(C)C(=N)NC(=N)N [METFORMIN]
- Activity [8]: 20.2%
- Activity [3]: 13.5%
- Activity [9]: 18%

Compound: COc1ccc(Cl)cc1C(=O)NCCc1ccc(S(=O)(=O)NC(=O)NC2CCCCC2)cc1 [GLYBURIDE]
- Activity [8]: 28.4%
- Activity [3]: 32.5%
- Activity [9]: 25.6%

Compound: O=C1CCCC2=C1C(c1ccccc1)C=C(c1ccccc1)N2 (stereo unspecified)
- inhibition [1]: 21.8%
- inhibition [2]: inactive
- Activity [8]: 13.8%
- Activity [3]: 19.7%
- inhibition [4]: 51.2%
- inhibition [5]: inactive
- inhibition [6]: inactive
- Activity [9]: 15.1%

Compound: CC1(C)CC(=O)c2c(-c3ccc(F)cc3)cc(-c3ccccc3)nc2C1
- inhibition [1]: 20.3%
- inhibition [2]: 13.1%
- Activity ([3]; Sprague-Dawley albino): inactive
- inhibition [4]: 7.9%
- inhibition [5]: inactive
- inhibition [6]: 11.1%

Compound: CCOC(=O)C1=CC(c2ccc(Br)cc2)C2=C(CC(C)(C)CC2=O)N1 (stereo unspecified)
- inhibition [1]: 49.3%
- inhibition [2]: inactive
- IC50 [7]: 16.6 µM
- Activity [3]: 11.4%
- inhibition [4]: 65.6%
- inhibition [5]: inactive
- inhibition [6]: inactive

Compound: COc1ccc(C2C=C(c3ccccc3)NC3=C2C(=O)CCC3)cc1 (stereo unspecified)
- inhibition [1]: 13.8%
- inhibition [2]: inactive
- Activity [8]: 19.4%
- Activity [3]: 29.6%
- inhibition [4]: 56.8%
- inhibition [5]: 7.3%
- inhibition [6]: 17.3%
- Activity [9]: 17.5%

Compound: O=C1CCCC2=C1C(c1ccc(F)cc1)C=C(c1ccccc1)N2 (stereo unspecified)
- inhibition [1]: 17.4%
- inhibition [2]: inactive
- IC50 [7]: 12.6 µM
- Activity [8]: 24.1%
- Activity [3]: 34.5%
- inhibition [4]: 70.3%
- inhibition [5]: inactive
- inhibition [6]: 21.9%
- Activity [9]: 19.6%

Compound: SODIUM ORTHOVANAD
- inhibition [2]: 57.8%

Compound: CCOC(=O)C1(O)CC(c2ccc(Br)cc2)C2=C(CC(C)(C)CC2=O)O1 (stereo unspecified)
- inhibition [1]: 12.3%
- inhibition [2]: inactive
- Activity ([3]; Sprague-Dawley albino): inactive
- inhibition [4]: 4.7%
- inhibition [5]: inactive
- inhibition [6]: inactive

Compound: CCOC(=O)C1(O)CC(c2ccc(Cl)cc2)C2=C(CC(C)(C)CC2=O)O1 (stereo unspecified)
- inhibition [1]: 7.6%
- inhibition [2]: inactive
- Activity ([3]; Sprague-Dawley albino): inactive
- inhibition [4]: 16.5%
- inhibition [5]: inactive
- inhibition [6]: inactive

Compound: CC1(C)CC(=O)C2=C(C1)NC(C(=O)O)=CC2c1ccc(F)cc1 (stereo unspecified)
- inhibition [1]: 46.6%
- inhibition [2]: inactive
- Activity [8]: 23.6%
- Activity [3]: 38.7%
- inhibition [4]: 27%
- inhibition [5]: 1.4%
- inhibition [6]: 16.8%
- Activity [9]: 27.8%

Compound: CCOC(=O)C1=CC(c2ccccc2)C2=C(CC(C)(C)CC2=O)N1 (stereo unspecified)
- inhibition [1]: 49.5%
- inhibition [2]: inactive
- Activity [8]: 11.3%
- Activity [3]: 16.6%
- inhibition [4]: 43.3%
- inhibition [5]: inactive
- inhibition [6]: inactive
- Activity [9]: 7.1%

Compound: COc1ccc(C2=CC(c3ccccc3)C3=C(CC(C)(C)CC3=O)N2)cc1 (stereo unspecified)
- inhibition [1]: 18.4%
- inhibition [2]: inactive
- Activity [8]: 11.7%
- Activity [3]: 17.3%
- inhibition [4]: 53.4%
- inhibition [5]: 22.4%
- inhibition [6]: 8.34%
- Activity [9]: 11.9%

Compound: CC1(C)CC(=O)C2=C(C1)NC(c1ccccc1)=CC2c1ccc([N+](=O)[O-])cc1 (stereo unspecified)
- inhibition [1]: inactive
- inhibition [2]: inactive
- IC50 [7]: 6.1 µM
- Activity [3]: 14.1%
- inhibition [4]: 84.7%
- inhibition [5]: 22.4%
- inhibition [6]: inactive

Compound: CCOC(=O)C1(O)CC(c2ccccc2)C2=C(CC(C)(C)CC2=O)O1 (stereo unspecified)
- inhibition [1]: inactive
- inhibition [2]: inactive
- Activity ([3]; Sprague-Dawley albino): inactive
- inhibition [4]: 21.3%
- inhibition [5]: inactive
- inhibition [6]: inactive

Compound: CC1(C)CC(=O)C2=C(C1)NC(c1ccccc1)=CC2c1ccco1 (stereo unspecified)
- inhibition [1]: 18.9%
- inhibition [2]: 18.6%
- IC50 [7]: 7.7 µM
- Activity [3]: 14.6%
- inhibition [4]: 82.5%
- inhibition [5]: inactive
- inhibition [6]: 11.4%

Compound: Cc1ccc(C2=CC(c3ccccc3)C3=C(CC(C)(C)CC3=O)N2)cc1 (stereo unspecified)
- inhibition [1]: 31.7%
- inhibition [2]: inactive
- IC50 [7]: 19.6 µM
- Activity [3]: 11.4%
- inhibition [4]: 62.3%
- inhibition [5]: inactive
- inhibition [6]: inactive

Compound: COc1ccc(-c2cc(-c3ccccc3)nc3c2C(=O)CC(C)(C)C3)cc1
- inhibition [1]: 31.1%
- inhibition [2]: 22%
- Activity ([3]; Sprague-Dawley albino): inactive
- inhibition [4]: 9.1%
- inhibition [5]: inactive
- inhibition [6]: inactive
